PTEN del growth – growth suppression of PTEN-null HCT116, primary screen, cell-based, CellTiter-Glo; HCT116 PTEN-null viability, 60 h; stronger effect = lower value; viability, % at 10 µM; AID 827, 2007; 140,000 compounds, 1.2% hits;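 active = viability at or below a set limit, 4 SD under the median of all tested compounds, cut at about 3.7% in these data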;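 also: PTEN knockout HCT116 line with beta catenin targeted HCT116 as companion control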
Lmaj promast – Leishmania major promastigote growth inhibition, primary screen | Leishmania major promastigotes, resazurin fluorescence viability | inhibition, % at 10 µM | 200,000 compounds, 9% hits; in the data active = inhibition above about 50%;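 also: promastigotes grown with compound for 44 hours at 28 °C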
TNAP act hiacc – TNAP activators at high phosphate acceptor level, primary screen, biochemical, luminescence, uHTS; Alkaline phosphatase, tissue-nonspecific isozyme (Homo sapiens), P05186; purified TNAP, CDP-star luminescence, 1 M DEA, 30 min; stronger effect = higher value; 0 = EDTA background, 1 = DMSO-only activity; activation factor at 20 µM; 200,000 tested, under 10 active;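 active = activation factor at least 2 at 20 µM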
Target sequence (P05186 whole entry, looked up): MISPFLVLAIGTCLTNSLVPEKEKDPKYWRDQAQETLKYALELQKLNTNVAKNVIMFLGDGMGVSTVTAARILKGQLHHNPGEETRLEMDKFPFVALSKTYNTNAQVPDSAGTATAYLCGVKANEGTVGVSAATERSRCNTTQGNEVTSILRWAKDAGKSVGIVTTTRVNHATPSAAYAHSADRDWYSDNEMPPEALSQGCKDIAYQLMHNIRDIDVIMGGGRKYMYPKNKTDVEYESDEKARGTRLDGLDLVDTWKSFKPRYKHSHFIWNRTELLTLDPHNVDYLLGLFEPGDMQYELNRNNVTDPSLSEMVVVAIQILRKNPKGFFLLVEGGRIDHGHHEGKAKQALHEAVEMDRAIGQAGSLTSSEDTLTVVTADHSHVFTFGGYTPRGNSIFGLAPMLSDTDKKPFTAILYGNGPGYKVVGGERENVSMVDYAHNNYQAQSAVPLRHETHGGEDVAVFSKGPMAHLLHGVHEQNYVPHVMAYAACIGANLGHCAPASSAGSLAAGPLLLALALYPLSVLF
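system = human TNAP | amount = enzyme diluted 1/800 final | reagent = 100 µM CDP-star substrate | signal = luminescent substrate turnover signal | dosing = one dose, 20 µM | benchmarks = EDTA negative control, DMSO positive control | measure = activation factor | timing = 30 min reaction, room temperature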
TNAP inh noacc – human TNAP enzyme inhibitors, primary screen, biochemical, luminescent, no phosphate acceptor, uHTS | Alkaline phosphatase, tissue-nonspecific isozyme (Homo sapiens), P05186 | purified TNAP, CDP-star luminescence, 30 min | inhibition, % at 20 µM | 200,000 compounds, 0.26% hits;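 active = tissue-nonspecific alkaline phosphatase inhibition above about 50% at 20 µM in the single-dose screen, limit read from the data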;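 also: 0% = DMSO negative control and 100% = EDTA positive control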
HCT116 bCat-KO – primary screen for growth suppressors in beta-catenin knockout HCT116 cells (colon tumor, human) | HCT116 beta-catenin knockout viability, CellTiter-Glo, 60 h; stronger effect = lower value | 140,000 compounds, 1.5% hits | viability, % at 10 µM;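 active = viability at or under a set limit, the compound median less 4 SD, cut at about 6% in these data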;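 also: 0% = Hyamine 1622 control at 20 µM and 100% = untreated cell control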
TNAP inh hiacc – human TNAP enzyme inhibitors, primary screen, biochemical, luminescent, high phosphate acceptor level, uHTS; Alkaline phosphatase, tissue-nonspecific isozyme (Homo sapiens), P05186; purified TNAP, CDP-star luminescence, 1 M DEA; inhibition, % at 20 µM; 200,000 compounds, 0.03% hits;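 active = over 50% inhibition of tissue-nonspecific alkaline phosphatase at 20 µM in the single-dose screen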;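 also: plate controls were DMSO wells for no effect and EDTA-quenched wells as full inhibition for full effect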
An asterisk follows results filed as active; . = not tested or not shown. Most compounds without a hit are left out; they make up all but 9.6% or so of the library.

SMILES | PTEN del growth | Lmaj promast | TNAP act hiacc | TNAP inh noacc | HCT116 bCat-KO | TNAP inh hiacc
CN1CCCC(C(=O)c2ccccc2)C1 (stereo not drawn) | 97.0 | -5.4 | 1 | -13.2 | 95.2 | -4.4
CC(=O)N1N=C2C3CCN(CC3)C2C1c1ccc(F)cc1 (stereo not drawn) | . | -12.0 | 1 | -4.6 | . | -3.3
CC(C)c1ccc(N2C(=O)NC(=O)/C(=C\c3cnc(-c4ccccc4)nc3)C2=O)cc1 | 107.7 | -5.0 | 1 | -1.6 | 93.6 | 1.1
CCCCc1nc(N2CCNCC2)c(C#N)c2c1CSC(C)(C)C2 | 1.9* | 97.2* | 1 | 7.6 | 1.7* | -2.9
CN1CCN(Cc2ccc(N)cc2)CC1 | . | -4.2 | 1 | -3.9 | . | -2.3
CCC12CN3CCN(CC(C3)/C1=N/NC(=O)c1ccncc1)C2 | . | -1.8 | 1 | -7.5 | . | -2.4
Cc1cc(C)cc(N2C(=O)NC(=O)/C(=C\c3cccn3-c3ccc(Cl)cc3)C2=O)c1 | 27.1 | 92.0* | 1 | -3.8 | 43.6 | -4.1
CN1CCC(O)(c2ccccc2)C(C(=O)c2ccccc2)C1 (stereo not drawn) | 22.9 | 49.5 | 1 | -6.4 | 5.3* | -2.0
N#CC1=C(N)Oc2c(c(=O)sc3ccccc23)C1c1cccnc1 (stereo not drawn) | . | 81.1* | 1 | -7.7 | . | -0.8
CCN1CCC(O)(c2ccccc2)C(C(=O)c2ccccc2)C1 (stereo not drawn) | . | 80.3* | . | . | . | .
CCOC(=O)C(O)(c1ccc(NC(=O)Oc2ccccc2)cc1)C(F)(F)F (stereo not drawn) | 93.5 | 0.5 | 1.1 | -11.5 | 95.4 | -8.2
Cc1cc(C)cc(N2C(=O)NC(=O)/C(=C\c3cccn3-c3ccccc3)C2=O)c1 | 35.3 | 36.1 | 0.9 | -4.6 | 58.3 | 6.5
O=P(NCc1ccccc1)(Oc1ccccc1)Oc1ccccc1 | 79.5 | 6.5 | 1 | 2.2 | 71.0 | -1.3
C=CCn1c(O)c(/C=N/NC(=O)CCCC)c(=O)[nH]c1=S | . | -5.1 | 1 | 49.4 | . | -3.5
CCOC(=O)c1c(NC(=O)C(c2ccccc2)c2ccccc2)sc2c1C1CCN2CC1 | 54.2 | 100.4* | 1.1 | -10.1 | 57.7 | -6.9
CCOc1ccc2nc(N=Nc3c(O)[nH]c(=S)[nH]c3=O)sc2c1 | . | -19.7 | 0.5 | 36.4 | . | 52.7*
CCOC(=O)N(CC)c1ccc(C(O)(C(=O)OCC)C(F)(F)F)cc1 (stereo not drawn) | 97.1 | 98.3* | 1.1 | -15.3 | 94.2 | -6.4
CCOC(=O)C(O)(c1ccc(N(CC)C(=O)OC)cc1)C(F)(F)F (stereo not drawn) | 107.4 | 98.3* | 1 | -9.9 | 96.3 | 0.9
COC(=O)C(O)(c1ccc(NC(=S)NC(=O)c2ccc(Cl)cc2Cl)cc1)C(F)(F)F (stereo not drawn) | 85.4 | 42.1 | 1.1 | 17.8 | 87.8 | -5.8
COc1ccc(C(=O)c2nc3ccccc3n2C(C)C)cc1 | . | 50.8* | 1 | 2.7 | . | -1.6
CCOC(=O)C(O)(c1ccc(NC(=S)NC(=O)c2ccc(Cl)cc2Cl)cc1)C(F)(F)F (stereo not drawn) | 74.7 | 66.9* | 1 | 10.5 | 71.0 | 0.5
CCCCCCOc1ccc(CN2CCN(CC)CC2)cc1 | 65.1 | 97.1* | 1 | -13.1 | 61.8 | -4.1
O=C1NC(=S)NC(=O)C1=Cc1cccn1-c1ccc(O)cc1 | . | 100.0* | 0.8 | 42.9 | . | 21.8
COc1cc(C(c2c(C)[nH]n(-c3ccccc3)c2=O)c2c(C)[nH]n(-c3ccccc3)c2=O)cc(OC)c1OC | 85.8 | 95.0* | 1 | -8.9 | 87.8 | -1.7
CN1CCN(c2ncnc3nc[nH]c23)CC1 | . | 1.0 | 1 | -11.6 | . | -4.9
SMILES | PTEN del growth | Lmaj promast | TNAP act hiacc | TNAP inh noacc | HCT116 bCat-KO | TNAP inh hiacc
CC(C)c1ccc(N2C(=O)NC(=O)/C(=C\C=C\c3ccco3)C2=O)cc1 | . | 66.6* | 1 | 10.4 | . | 1.8
CCOC(=O)C(NC(=O)CCl)(Nc1ccc(C(O)(C(=O)OCC)C(F)(F)F)cc1)C(F)(F)F (stereo not drawn) | 103.4 | 6.4 | 1 | -3.9 | 91.4 | -2.0
CCCn1c(C(=O)c2ccc(OC)cc2)nc2ccccc21 | . | 8.5 | 1 | -5.8 | . | -4.5
CCN1CCN(Cc2ccc(OC(F)(F)F)cc2)CC1 | 89.8 | 88.9* | 1.1 | -13.9 | 88.1 | -5.6
COC(=O)C(O)(c1ccc(NC(=O)NC2CCCCC2)cc1)C(F)(F)F (stereo not drawn) | 91.5 | -7.8 | 1 | -9.7 | 88.0 | -2.9
CN1C(=O)/C(=C\N2CCc3ccccc32)C(=O)NC1=S | 84.4 | -5.2 | 0.9 | -7.3 | 93.0 | 6.2
N#CC1=C(N)Oc2c(c(=O)oc3ccccc23)C1c1ccncc1 (stereo not drawn) | 99.8 | -5.2 | 1 | -5.6 | 111.5 | 3.2
Cc1[nH]c2c(Cl)cccc2c1CCN | . | 56.5* | 1 | -7.1 | . | -2.3
CC(=O)c1cn(Cc2ccccc2C#N)c2ccccc12 | . | -2.9 | 1 | -11.9 | . | -4.1
NCCc1c[nH]c2ccccc12 | 94.1 | -3.4 | 1 | -2.5 | 90.6 | 4.8
CCN(C(C)=O)c1cccc(-c2ccnc3c(C#N)cnn23)c1 | . | . | 1 | -7.0 | . | -3.8
O=C(O)CCn1cc(C=C2C(=O)NC(=S)NC2=O)c(-c2ccccc2)n1 | . | -2.8 | 1 | -1.9 | . | -1.8
CCN(CC)P(=O)(NC(=O)c1cccn1C)N(CC)CC | . | -5.4 | 1 | -3.6 | . | 2.8
CCN(C(=O)Oc1ccccc1)c1ccc(C(O)(C(=O)OC)C(F)(F)F)cc1 (stereo not drawn) | 103.4 | 99.4* | 1 | -13.3 | 96.0 | -1.5
COC(=O)C(O)(c1ccc(N(C)C(=O)OC(C)C)cc1)C(F)(F)F (stereo not drawn) | 88.5 | 91.8* | 1 | -19.1 | 90.6 | -0.3
COc1ccc(CN2CCN(Cc3ccccc3)CC2)c(OC)c1 | 79.0 | -4.2 | 1 | -11.1 | 72.6 | -2.2
CN1C(=O)/C(=C/c2cccn2-c2ccc3ccccc3c2)C(=O)NC1=S | 91.4 | 100.4* | 1 | 19.3 | 81.9 | 1.9
CCOC(=O)N(C)c1ccc(C(O)(C(=O)OCC)C(F)(F)F)cc1 (stereo not drawn) | 94.5 | 98.7* | 1 | -9.2 | 87.5 | -0.2
N=C1c2ccccc2CN1c1ncccn1 | . | 7.3 | 1 | -11.2 | . | 0.9
CCOC(=O)c1c(C)n(Cc2ccccc2)c2ccc(O)cc12 | . | -0.8 | 1 | -5.0 | . | -4.9
O=c1c2ccccc2nc(C[n+]2ccccc2)n1-c1cccc(C(F)(F)F)c1 | . | -5.8 | 1.1 | -11.3 | . | -5.7
COc1ccc(/C=C2/C(=O)NC(=S)N(C3CC3)C2=O)cc1CN1C(=O)c2ccccc2C1=O | 101.0 | -7.5 | 1 | 7.8 | 91.0 | -2.8

Source: PubChem BioAssay
